High-throughput results from PubChem BioAssay.
Shown are actives, neighbours in structure and some others; about 4% of the full set was active somewhere.
KCNQ1 block = human KCNQ1 channel inhibition; P51787; 310,000 compounds, 1.3% hits; B-score at 10 µM; CHO-K1 KCNQ1, FluxOR thallium flux fluorescence; hits give high values;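 active means compounds whose thallium flux B-score, printed positive for inhibition, exceeds three library SD while starting fluorescence stays within three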;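 further: channel opened by potassium depolarization with thallium stimulus after 20 min compound exposure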
KCNQ1 pot = potentiators or activators of human KCNQ1 potassium channel; B-score at 10 µM; P51787; AID 2648; CHO-K1 KCNQ1, thallium flux FluxOR fluorescence; hits give high values; 310,000 compounds, 0.35% hits;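 active means fluorescence ratio B-score, a plate-corrected score, at least three library SD, with initial intensity B-score within 5 SD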
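Schedule – 37 °C overnight plating, 90-min dark dye load, 20-min compound pretreatment · System – stable KCNQ1 CHO-K1 line · Probe or stimulus – thallium- and potassium-containing depolarizing buffer · Measured by – kinetic FluxOR fluorescence, 10 s baseline plus 110 s post-stimulus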
PHOSPHO1 block = PHOSPHO1 (human) inhibition. Q8TCT1. recombinant PHOSPHO1, absorbance phosphatase assay. inhibition, % at 13.3 µM. 290,000 compounds, 1.1% hits. AID 1565; in the data active means inhibition above about 60%
Target sequence (Q8TCT1 whole entry, looked up): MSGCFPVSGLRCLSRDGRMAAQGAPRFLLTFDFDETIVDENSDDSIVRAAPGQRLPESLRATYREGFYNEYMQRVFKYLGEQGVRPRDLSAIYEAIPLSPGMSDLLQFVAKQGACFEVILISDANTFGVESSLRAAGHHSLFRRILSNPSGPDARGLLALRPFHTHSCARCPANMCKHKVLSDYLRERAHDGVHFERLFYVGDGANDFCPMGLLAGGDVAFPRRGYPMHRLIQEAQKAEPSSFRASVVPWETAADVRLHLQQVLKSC
hERG protect = shields human hERG channel from block by proarrhythmic agents; CHO-hERG, FluxOR thallium flux, dofetilide IC70 present; 310,000 compounds, 0.51% hits; Q12809; activation (rescue from dofetilide block), less the hit threshold, % at 10 µM;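 active means activation above the mean of controls blocked by dofetilide plus 5 SD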;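 further: thallium influx through hERG after potassium depolarization seen as dye fluorescence rise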
KCNK3 block = human KCNK3 channel inhibition, primary screen. O14649. CHO-KCNK3 thallium flux, FluxOR fluorescence; hits give low values. B-score at 10 µM. 340,000 compounds, 0.84% hits;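 active means B-score under library mean minus 4 SD, starting fluorescence ratio at most library mean plus 5 SD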;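 further: more negative B-score means stronger inhibition of thallium flux through KCNK3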
Target sequence (O14649 whole entry, looked up): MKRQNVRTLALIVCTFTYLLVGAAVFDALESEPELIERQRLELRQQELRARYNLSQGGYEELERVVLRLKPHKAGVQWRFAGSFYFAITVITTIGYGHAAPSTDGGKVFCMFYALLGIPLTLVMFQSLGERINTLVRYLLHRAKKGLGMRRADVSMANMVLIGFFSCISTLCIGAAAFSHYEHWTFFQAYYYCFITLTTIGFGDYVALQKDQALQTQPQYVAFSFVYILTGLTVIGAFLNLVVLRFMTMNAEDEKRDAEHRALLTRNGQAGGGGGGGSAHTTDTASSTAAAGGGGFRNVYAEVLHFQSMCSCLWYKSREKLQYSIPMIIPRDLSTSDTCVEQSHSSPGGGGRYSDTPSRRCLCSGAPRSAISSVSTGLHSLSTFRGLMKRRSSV
KCNK9 inh = human KCNK9 channel inhibition | HEK293 KCNK9, FluxOR thallium flux fluorescence; hits give low values | 310,000 compounds, 1.2% hits | Q9NPC2 | AID 488922 | B-score at 10 µM;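 active means ratio B-score over 3 SD below the library mean, with starting fluorescence within 5 SD of its mean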;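 further: negative B-score means less thallium flux so channel inhibition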
KCNK9 block conf = confirmation of human KCNK9 potassium channel inhibitors; shares compounds with KCNK9 inh; AID 492992; inhibition, % at 10 µM; 4,900 compounds, 43% hits; HEK293 KCNK9 cells, FluxOR thallium flux fluorescence;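 active means thallium signal inhibited by more than 5 SD of the compound-free buffer control wells, on both duplicate plates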
Kir21 sel = selectivity of KCNK9 modulators against mouse Kir2.1; shares compounds with KCNK9 inh; Kir2.1 cells, FluxOR thallium flux fluorescence; inhibition, % at 10 µM; 4,900 compounds, 4% hits;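 active means thallium signal drop more than 5 SD beyond the mean of the no-compound control wells, seen in both duplicate plates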;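 further: signal is fluorescence rise after thallium addition divided by baseline fluorescence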
KCNK9 uninduced = second counter-screen for KCNK9 modulators: effect in non-induced cells; inhibition, % at 10 µM; shares compounds with KCNK9 inh; 4,900 compounds, 40% hits; non-induced KCNK9-HEK293, FluxOR thallium flux;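 active means thallium signal drop beyond 5 SD of the untreated control mean, on both duplicate plates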
A number is an active result; i = inactive; nt = not tested or not shown.

SMILES | KCNQ1 block | KCNQ1 pot | PHOSPHO1 block | hERG protect | KCNK3 block | KCNK9 inh | KCNK9 block conf | Kir21 sel | KCNK9 uninduced
Cc1cc(NC(=O)CSc2nc(-c3ccc(Br)cc3)nc3c2c(=O)n(C)c(=O)n3C)no1 | i | i | i | i | i | i | nt | nt | nt
O=[N+]([O-])c1ccccc1Nc1c2ccccc2nc2ccccc12 | i | i | i | i | i | i | nt | nt | nt
CNC(=S)N1CCC(n2cnc3ccccc32)CC1 | i | i | i | i | i | i | nt | nt | nt
CC1(C)c2ssc(=S)c2-c2ccccc2N1C(=O)CSC1=NCCS1 | i | i | i | i | i | i | nt | nt | nt
O=C(OCC(=O)N1CCCc2ccccc21)c1cnc(Cl)c(Cl)c1 | i | i | i | i | i | i | i | i | i
Cc1cccc(-c2nsc(SCC(=O)c3ccc(Cl)cc3)n2)c1 | i | i | i | i | i | i | nt | nt | nt
COc1ccccc1S(=O)(=O)Cc1ccc(C(=O)N2CCN(c3ccc(C)cc3)C(C)C2)o1 (configuration not stated) | i | i | i | i | i | i | nt | nt | nt
O=C(Nc1nc(-c2ccccc2)cs1)C1CCCCN1S(=O)(=O)c1ccccc1 (configuration not stated) | i | i | i | i | i | i | nt | nt | nt
O=C(O)CN1C(=O)/C(=C\c2cccc(OCc3ccc(Cl)cc3)c2)SC1=S | i | i | nt | i | i | i | i | i | i
COc1ccc2cc(C#N)c(N3CCN(C(=O)c4ccccc4C)CC3)nc2c1 | i | i | i | i | i | i | i | i | i
Cc1ccc(C(=O)CN2/C(=C(\O)c3ccccc3)C(=O)c3ccccc3S2(=O)=O)c(C)c1 | i | i | i | i | i | i | nt | nt | nt
COc1ccc2c(c1)-c1c(ssc1=S)C(C)(C)N2C(=O)CSC1=NCCS1 | i | i | i | i | i | -12 | 46% | i | 38%
Cc1ccc(-c2c[n+]3c(n2-c2ccccc2)CCC3)cc1 | i | i | i | i | i | i | nt | nt | nt
O=C(NNC(=S)Nc1ccc(Cl)c(Cl)c1)c1ccccn1 | i | i | i | i | i | i | i | i | i
COc1ccccc1/C=C/C=C(\C#N)C(=O)NC(C)c1ccccc1 (configuration not stated) | i | i | i | i | i | i | i | i | i
COc1cccc(Nc2nc(-c3ccc4c(c3)OCCO4)cs2)c1 | i | i | i | i | i | i | i | i | i
Cc1c(C(=O)N2CCC(C)CC2)sc2ncnc(N3CCN(c4ccccc4)CC3)c12 | i | i | i | i | i | i | i | i | i
CCOC(=O)c1c(NC(=O)C(C)Sc2cn(C)c3ccccc23)sc2c1CCC2 (configuration not stated) | i | i | i | i | i | i | i | i | i
CC(C)OC(=O)CSc1nnc(SCc2cccc3ccccc23)s1 | i | i | i | i | i | i | i | i | i
C=CCc1ccc(O)c(-c2ccc(O)c(CC=C)c2)c1 | i | i | i | i | i | -18.4 | 76.5% | i | 42.5%
COc1cccc(CN2CCN(Cc3ccccc3C(F)(F)F)CC2)c1 | i | i | i | i | i | i | i | i | i
COc1ccc2c(c1)-c1c(sn(-c3ccc(OC)c(OC)c3)c1=S)C(C)(C)N2 | i | i | i | i | i | i | i | i | i
C/C(=N\NC(=O)c1c[nH]c2ccccc12)c1ccccn1 | i | i | i | i | i | i | nt | nt | nt
CS(=O)(=O)N(Cc1ccccc1)c1ccc(C(=O)N2CCN(c3cccc(Cl)c3)CC2)cc1 | i | i | i | i | i | i | nt | nt | nt
O=C(c1ccccc1)N1CCN(Cc2ccccc2)CC1 | i | i | i | i | i | i | nt | nt | nt
SMILES | KCNQ1 block | KCNQ1 pot | PHOSPHO1 block | hERG protect | KCNK3 block | KCNK9 inh | KCNK9 block conf | Kir21 sel | KCNK9 uninduced
COc1ccc(C2=NN(C(=O)c3cccc([N+](=O)[O-])c3)C(c3cccc([N+](=O)[O-])c3)C2)cc1 (configuration not stated) | i | i | i | i | i | -13 | 64% | i | 35%
CCC1SC2=NC(C)=C(C(=O)OCCOC)C(/C=C/c3ccccc3OC)N2C1=O (configuration not stated) | i | i | i | i | i | i | i | i | 34%
CC1=NN(c2ccccc2)C(=O)/C1=C\C=C1\N(C)c2ccccc2C1(C)C | i | i | i | i | i | -9.13 | i | i | i
CCc1nc2c(s1)CCc1onc(-c3ccc(Cl)cc3)c1-2 | i | i | nt | i | i | -13 | 70% | i | 38%
Cc1cc(C2N=C(N)Nc3nc4ccccc4n32)c(C)n1-c1ccccc1Cl (configuration not stated) | i | i | i | i | i | -8.7 | 52% | i | 39%
CNC(=O)NC(=O)COc1c(F)c(F)cc(F)c1F | i | i | i | i | i | i | nt | nt | nt
CC(C)NC(=O)NC(=O)COc1ccc(Br)cc1Br | i | i | i | i | i | i | nt | nt | nt
Cc1ccc2c(c1)N(CC(=O)NCCc1ccccc1)C(=O)c1cccnc1O2 | i | i | i | i | i | i | i | i | i
O=C(c1ccc2nc[nH]c2c1)N1CCN(c2cccc(C(F)(F)F)c2)CC1 | i | i | i | i | i | i | nt | nt | nt
CCOc1cc(-c2ccccc2)nc(N)n1 | i | i | i | i | i | i | nt | nt | nt
COc1cc(OC)cc(C(=O)NNC(=O)CCNS(=O)(=O)c2ccc(C)c(C)c2)c1 | nt | nt | nt | nt | i | nt | nt | nt | nt
COc1ccc(NC(=O)Nc2c(C)n(C)n(-c3ccccc3)c2=O)cc1OC | i | i | i | i | i | i | nt | nt | nt
CC(Oc1ccccc1)c1ccnn1S(C)(=O)=O (configuration not stated) | i | i | i | i | i | i | nt | nt | nt
COc1ccc(C/C(=N\O)c2ccc(OC)cc2)cc1 | i | i | i | i | i | i | i | i | i
CCn1c(SCc2ccc(Cl)cc2Cl)nc2nc3c(cc2c1=O)CCCC3 | i | i | i | i | i | i | i | i | i
COc1ccc([N+](=O)[O-])cc1NC(=O)c1ccc(Br)s1 | i | i | i | i | i | i | nt | nt | nt
C/C(=N\Nc1nc(C(C)(C)C)cs1)c1ccccc1 | i | i | nt | i | i | i | i | i | i
CC1CCCN(C(=O)Cc2cn(Cc3cccc(Cl)c3)c3ccccc23)C1 (configuration not stated) | i | i | i | i | i | -13.6 | 71.5% | 46.5% | 37.0%
O=C(NCCN1CCOCC1)c1cccc(S(=O)(=O)N2CCCC2)c1 | i | i | i | i | i | i | nt | nt | nt
COc1cc(NC(=O)CCc2c(C)[nH]c(=O)c(C#N)c2C)cc(OC)c1 | i | i | i | i | i | i | nt | nt | nt
